Test results: ChEMBL document CHEMBL1134767, “Structural basis of binding of high-affinity ligands to protein kinase C: prediction of the binding modes through a new molecular dynamics method and evaluation by site-directed mutagenesis” (J Med Chem, 2001)

What was measured:
[1] = target: Protein kinase C delta type (Mus musculus, UniProt P28867, F243G); assay: Displacement of [3H]PDBu from protein kinase C delta C1b domain mutant (F13G)
Method in brief: (§1)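 PKCδ C1b domain, wild type or sequence-confirmed point mutant, expressed as a GST-fusion protein in E. coli and used purified or as total lysate. Incubated 5 min at 18 °C with [3H]PDBu, […] phosphatidylserine, 1 mM EGTA and varied unlabeled ligand. Protein was precipitated with 35% poly(ethylene glycol) and centrifuged, and supernatant and pellet radioactivity counted. Ki was calculated from final ligand concentrations.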

[2] = target: Protein kinase C delta type (Mus musculus, UniProt P28867, L250G); assay: Displacement of [3H]PDBu from protein kinase C delta C1b domain mutant (L20G); method in brief: as §1
Sequence of Protein kinase C delta type (Mus musculus, UniProt P28867, L250G) (P28867 whole entry L250G, the tested form may be a part): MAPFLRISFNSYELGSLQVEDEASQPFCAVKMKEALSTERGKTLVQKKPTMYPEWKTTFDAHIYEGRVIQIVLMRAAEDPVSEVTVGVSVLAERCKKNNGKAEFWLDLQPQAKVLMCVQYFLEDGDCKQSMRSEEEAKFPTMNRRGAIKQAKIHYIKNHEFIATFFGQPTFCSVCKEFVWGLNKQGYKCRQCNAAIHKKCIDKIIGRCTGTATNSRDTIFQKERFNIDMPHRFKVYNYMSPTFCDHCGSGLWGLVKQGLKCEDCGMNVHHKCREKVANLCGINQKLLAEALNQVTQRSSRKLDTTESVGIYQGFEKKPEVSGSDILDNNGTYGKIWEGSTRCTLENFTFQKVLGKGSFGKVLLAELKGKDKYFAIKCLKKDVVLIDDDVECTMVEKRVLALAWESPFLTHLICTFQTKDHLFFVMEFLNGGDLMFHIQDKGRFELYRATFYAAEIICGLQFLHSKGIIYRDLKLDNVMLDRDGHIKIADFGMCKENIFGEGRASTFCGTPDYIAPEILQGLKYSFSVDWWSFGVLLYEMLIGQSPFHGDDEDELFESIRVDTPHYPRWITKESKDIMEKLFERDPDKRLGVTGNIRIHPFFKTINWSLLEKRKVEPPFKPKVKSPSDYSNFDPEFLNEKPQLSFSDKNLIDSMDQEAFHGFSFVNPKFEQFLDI

[3] = target: Protein kinase C delta type (Mus musculus, UniProt P28867, P241G); assay: Displacement of [3H]-PDBu from protein kinase C delta C1b domain mutant (P11G); method in brief: as §1
Sequence of Protein kinase C delta type (Mus musculus, UniProt P28867, P241G) (P28867 whole entry P241G, the tested form may be a part): as the sequence (P28867 whole entry L250G, the tested form may be a part) above, with P241G, G250L counted along it

[4] = target: Protein kinase C delta type (Mus musculus, UniProt P28867, Q257V); assay: Displacement of [3H]PDBu from protein kinase C delta C1b domain mutant (Q27V); method in brief: as §1
Sequence of Protein kinase C delta type (Mus musculus, UniProt P28867, Q257V) (P28867 whole entry Q257V, the tested form may be a part): as the sequence (P28867 whole entry L250G, the tested form may be a part) above, with G250L, Q257V counted along it

[5] = target: Protein kinase C delta type (Mus musculus, UniProt P28867, T242G); assay: Displacement of [3H]PDBu from protein kinase C delta C1b domain mutant (T12G); method in brief: as §1
Sequence of Protein kinase C delta type (Mus musculus, UniProt P28867, T242G) (P28867 whole entry T242G, the tested form may be a part): as the sequence (P28867 whole entry L250G, the tested form may be a part) above, with T242G, G250L counted along it

[6] = target: Protein kinase C delta type (Mus musculus, UniProt P28867, T8G); assay: Displacement of [3H]PDBu from protein kinase C delta C1b domain mutant (T8G); method in brief: as §1
Sequence of Protein kinase C delta type (Mus musculus, UniProt P28867, T8G) (P28867 whole entry, looked up, stated change not applied, the tested form may be a part): as the sequence (P28867 whole entry L250G, the tested form may be a part) above, with G250L counted along it

[7] = target: Protein kinase C delta type (Mus musculus, UniProt P28867); assay: Displacement of [3H]PDBu from protein kinase C delta C1b domain (Wild type); method in brief: as §1
Sequence of Protein kinase C delta type (Mus musculus, UniProt P28867) (P28867 whole entry, the tested form may be a part): as the sequence (P28867 whole entry L250G, the tested form may be a part) above, with G250L counted along it

[8] = target: Protein kinase C delta type (Mus musculus, UniProt P28867, W252G); assay: Displacement of [3H]PDBu from protein kinase C delta C1b domain mutant (W22G)
Sequence of Protein kinase C delta type (Mus musculus, UniProt P28867, W252G) (P28867 whole entry W252G, the tested form may be a part): as the sequence (P28867 whole entry L250G, the tested form may be a part) above, with G250L, W252G counted along it

Sequence of Protein kinase C delta type (Mus musculus, UniProt P28867, F243G) (P28867 whole entry F243G, the tested form may be a part): as the sequence (P28867 whole entry L250G, the tested form may be a part) above, with F243G, G250L counted along it

Compound	Ki [1]	Ki [2]	Ki [3]	Ki [4]	Ki [5]	Ki [6]	Ki [7]	Ki [8]
CC1=CC23C(=O)[C@@H](C=C(CO)[C@@H](O)[C@]2(O)[C@H]1OC(=O)c1ccccc1)[C@H]1[C@@H](C[C@H]3C)C1(C)C	0.15 nM	1.08 nM	10.8 nM	1.41 nM	0.72 nM	3.14 nM	0.13 nM	
C=C(C)[C@@]12OC3(c4ccccc4)O[C@@H]1[C@@H]1C4O[C@]4(CO)[C@@H](O)[C@]4(O)C(=O)C(C)=C[C@H]4[C@@]1(O3)[C@H](C)[C@H]2OC(=O)/C=C/c1ccccc1 (stereo partly drawn) [THYMELEATOXIN]	7.8 nM	11.3 nM	417 nM	47.1 nM	19.1 nM	86.6 nM	2.71 nM	
CCCC(=O)O[C@@H]1[C@@H](C)[C@@]2(O)[C@@H](C=C(CO)C[C@]3(O)C(=O)C(C)=C[C@@H]23)[C@@H]2C(C)(C)[C@]12OC(=O)CCC	0.82 nM	6.59 nM	210 nM	14.2 nM	1.24 nM	18.4 nM	0.351 nM	25 nM
CC(C)[C@H]1C(=O)N[C@H](CO)Cc2c[nH]c3cccc(c23)N1C [INDOLACTUM]	10.9 nM	66.2 nM	7080 nM	1100 nM	25.3 nM	658 nM		
